# Source: PubChem BioAssay
# KCNK3 block: human KCNK3 channel inhibition, primary screen; B-score at 10 µM; AID 602410; CHO-KCNK3 thallium flux, FluxOR fluorescence; stronger effect = lower value; actives 0.84% (n = 340,000); O14649;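 active = B-score under library mean minus 4 SD, starting fluorescence ratio at most library mean plus 5 SD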;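 note: more negative B-score means stronger inhibition of thallium flux through KCNK3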
# KCNK9 inh: inhibitors of human KCNK9 two-pore domain potassium channel | Q9NPC2 | HEK293 KCNK9, FluxOR thallium flux fluorescence; stronger effect = lower value | B-score at 10 µM | actives 1.2% (n = 310,000) | AID 488922;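 active = ratio B-score over 3 SD below the library mean, with starting fluorescence within 5 SD of its mean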;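 note: negative B-score means less thallium flux so channel inhibition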
# hERG rescue: compounds protecting human hERG from proarrhythmic drug block; activation (rescue from dofetilide block), less the hit threshold, % at 10 µM; Q12809; CHO-hERG, FluxOR thallium flux, dofetilide IC70 present; actives 0.51% (n = 310,000);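 active = activation above the mean of controls blocked by dofetilide plus 5 SD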;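 note: thallium influx through hERG after potassium depolarization seen as dye fluorescence rise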
# Target sequence (Q12809 whole entry, looked up): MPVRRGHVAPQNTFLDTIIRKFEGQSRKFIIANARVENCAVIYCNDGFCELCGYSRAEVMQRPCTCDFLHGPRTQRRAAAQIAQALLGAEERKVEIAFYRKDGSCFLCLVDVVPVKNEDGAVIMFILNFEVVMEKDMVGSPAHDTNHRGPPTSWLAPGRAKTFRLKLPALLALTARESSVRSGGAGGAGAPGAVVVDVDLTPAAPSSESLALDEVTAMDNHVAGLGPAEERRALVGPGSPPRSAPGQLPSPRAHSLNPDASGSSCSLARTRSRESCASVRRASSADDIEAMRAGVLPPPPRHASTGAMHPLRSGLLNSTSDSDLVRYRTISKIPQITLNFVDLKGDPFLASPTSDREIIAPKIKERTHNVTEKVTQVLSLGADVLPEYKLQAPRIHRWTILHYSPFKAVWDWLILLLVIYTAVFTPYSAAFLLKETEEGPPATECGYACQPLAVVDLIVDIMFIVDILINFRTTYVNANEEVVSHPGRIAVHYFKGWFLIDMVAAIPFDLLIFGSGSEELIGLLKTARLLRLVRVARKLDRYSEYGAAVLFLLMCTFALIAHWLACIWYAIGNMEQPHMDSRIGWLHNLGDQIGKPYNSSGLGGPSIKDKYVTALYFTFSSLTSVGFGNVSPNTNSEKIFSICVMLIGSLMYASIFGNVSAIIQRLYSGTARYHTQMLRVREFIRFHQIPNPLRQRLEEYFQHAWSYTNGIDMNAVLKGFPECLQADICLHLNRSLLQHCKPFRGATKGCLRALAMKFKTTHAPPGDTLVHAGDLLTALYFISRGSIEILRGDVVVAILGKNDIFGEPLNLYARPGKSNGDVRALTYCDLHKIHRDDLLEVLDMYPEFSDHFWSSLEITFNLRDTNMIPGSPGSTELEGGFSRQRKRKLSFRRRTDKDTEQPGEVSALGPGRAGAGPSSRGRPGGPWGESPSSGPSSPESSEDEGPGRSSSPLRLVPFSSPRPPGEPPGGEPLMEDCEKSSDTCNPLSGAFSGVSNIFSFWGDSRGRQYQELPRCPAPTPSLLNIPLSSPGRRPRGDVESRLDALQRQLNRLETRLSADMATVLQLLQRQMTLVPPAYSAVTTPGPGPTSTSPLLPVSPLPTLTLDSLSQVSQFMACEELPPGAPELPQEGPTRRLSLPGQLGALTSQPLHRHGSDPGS
# KCNQ1 act: potentiates or activates the human KCNQ1 potassium channel. B-score at 10 µM. actives 0.35% (n = 310,000). CHO-K1 KCNQ1, thallium flux FluxOR fluorescence; stronger effect = higher value. P51787. AID 2648;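 active = fluorescence ratio B-score, a plate-corrected score, at least three library SD, with initial intensity B-score within 5 SD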
#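 assay system = KCNQ1-transfected CHO-K1 cells | medium = assay buffer with matched DMSO | probe or stimulus = depolarizing K+/Tl+ stimulus, K2SO4 and Tl2SO4 each 12.5 mM in 5x stock | dosing = single dose | incubation = dye 90 min, compound 20 min, room temperature | detection = kinetic FluxOR fluorescence, 10 s baseline plus 110 s post-stimulus | evaluation = ratio B score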
# KCNQ1 inh: human KCNQ1 channel inhibition; CHO-K1 KCNQ1, FluxOR thallium flux fluorescence; stronger effect = higher value; P51787; AID 2642; B-score at 10 µM; actives 1.3% (n = 310,000);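 active = compounds whose thallium flux B-score, printed positive for inhibition, exceeds three library SD while starting fluorescence stays within three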;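 note: channel opened by potassium depolarization with thallium stimulus after 20 min compound exposure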
# Cl transport mod: modulates chloride dependent transport by human KCC2 | Q9H2X9 | KCC2 cells, thallium flux FluoZin-2 fluorescence | actives 2.2% (n = 190,000) | B-score of Tl+ flux slope (higher = more flux/activation; lower = inhibition) at 10 µM;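 active = thallium flux slope and its plate-corrected score both differing from the plate sample mean at a set confidence after two filtering rounds, in either direction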;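 note: slope of fluorescence scaled to starting intensity during 10 to 20 s after thallium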
# KCC2 sec1: KCC2 (human) modulation, secondary assay; shares compounds with Cl transport mod; HEK293-KCC2, thallium flux, FluoZin2 fluorescence; stronger effect = higher value; normalised thallium flux (F/F0 slope) at 10 µM; actives 15% (n = 3,700);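 active = thallium flux slope above the same plate's solvent-only control mean plus 3 SD; inconclusive = the two replicate wells disagree; inactive = no significant difference from solvent-only control wells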
# KCC2 bumet counter: thallium flux despite bumetanide block in KCC2 cells, secondary assay 3; shares compounds with Cl transport mod; HEK293-KCC2 + bumetanide/ouabain, thallium flux FluoZin2; stronger effect = higher value; normalized thallium flux at 10 µM; actives 49% (n = 3,700);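 active = thallium entry rate above the same plate's blocked-transporter control wells by more than 3 SD; inconclusive = the two repeat wells disagree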;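 note: raw slope of fluorescence over initial fluorescence between 10 and 20 s after thallium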
# KCC2 secondary2: KCC2 (human) modulation, second secondary assay | shares compounds with Cl transport mod | HEK293-KCC2, thallium flux FluoZin2 fluorescence; actives lie on both sides; F/F0 rise rate, 10–20 s post-thallium | normalized thallium flux at 10 µM | actives 23% (n = 3,700) | AID 1715;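 active = thallium flux slope more than 3 SD above or below the plate's solvent-only control mean, mostly below; inconclusive = the two repeat wells disagreed; inactive = no significant shift from solvent-only controls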;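 note: raw slope with 0.1% DMSO as baseline and bumetanide as block control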
# HEK counter1: counter-screen for KCC2 modulators: effect in parental HEK293 cells | shares compounds with Cl transport mod | actives 46% (n = 3,700) | thallium flux rate (normalised fluorescence) at 10 µM | thallium flux FluoZin2, ouabain; baseline-ratio fluorescence slope, 10–20 s after thallium;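 active = thallium flux rate significantly above the same plate's solvent-only control wells, beyond their mean plus 3 SD; inconclusive = the two replicate wells gave conflicting results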
# KCC2 ouabain: modulates human KCC2 on retest with ouabain. shares compounds with Cl transport mod. HEK293-KCC2, thallium flux FluoZin2 fluorescence; bidirectional: low = inhibitor, high = activator. raw Tl+ flux slope (below DMSO = inhibition, above = activation) at 10 µM. actives 48% (n = 3,700);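 active = thallium flux slope beyond 3 SD from same-plate DMSO control mean in most replicates, usually higher, sometimes lower; inconclusive = repeat tests gave conflicting results; inactive = no significant difference from controls in most replicates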;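 note: slope of initial-normalized fluorescence between seconds 10 and 20 after thallium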
# HEK293 Tl flux2: counter-screen for KCC2 modulators: effect in parental HEK293 cells; shares compounds with Cl transport mod; thallium flux FluoZin-2 fluorescence slope; thallium flux slope at 10 µM; actives 33% (n = 3,700); AID 1718;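 active = thallium flux slope above the same plate's solvent-control mean plus 3 SD in both duplicate wells; inconclusive = duplicate wells that disagreed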;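 note: run without ouabain in cells lacking the KCC2 cotransporter; slope of fluorescence scaled to its starting value between 10 and 20 s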
# Numbers without * were called inactive; i = inactive; ? = inconclusive; · = no result given. The list is not random: actives were taken first. Their share in the collection is about 4.1%.
SMILES,KCNK3 block,KCNK9 inh,hERG rescue,KCNQ1 act,KCNQ1 inh,Cl transport mod,KCC2 sec1,KCC2 bumet counter,KCC2 secondary2,HEK counter1,KCC2 ouabain,HEK293 Tl flux2
COc1ccc2ccc(OCC(=O)NCC3CCCO3)cc2c1 (stereo not drawn),i,·,·,·,·,·,·,·,·,·,·,·
CCOC(=O)COc1cc(N2C(=O)CSCC2=O)c(Cl)cc1Cl,i,i,2,i,i,-0.18,·,·,·,·,·,·
O=C(O)CSc1nnnn1-c1ccccc1,i,i,-8,i,i,-0.64,·,·,·,·,·,·
O=C(Cn1nc(C(=O)O)c2ccccc2c1=O)Nc1ccc(Cl)c(S(=O)(=O)N2CCOCC2)c1,i,·,·,·,·,·,·,·,·,·,·,·
Cc1cc(C)c(C(=O)NC2CCCc3c2cnn3-c2ccc(C)c(C)c2)c(=O)[nH]1 (stereo not drawn),i,i,-7,i,i,·,·,·,·,·,·,·
CCOc1ccc(C2C(=O)N(C3CCCCC3)CC(=O)N2CC2CCCO2)cc1OC (stereo not drawn),i,i,-6,i,i,·,0.017,0.0048,0.028,0.0072,0.016,0.011
CCCNC(=O)Nc1cc(OC)c(OC)cc1Cc1nccc2cc(OC)c(OC)cc12,i,i,-8,i,i,·,·,·,·,·,·,·
COc1ccc(C(=O)C2CCCN(C(=O)c3csc(C(C)=O)c3)C2)c(C)c1 (stereo not drawn),i,i,-6,i,i,·,·,·,·,·,·,·
Cc1ccccc1C(=O)Nc1c(C(=O)N(CCN(C)C)Cc2ccco2)oc2ccccc12,i,i,-15,i,i,·,·,·,·,·,·,·
Cc1cc(C)cc(NC(=O)c2oc3ccccc3c2COc2ccccc2)c1,i,i,-11,i,i,-4.8*,0.0084,0.0061,0.031,0.0079,0.018,0.011
NC(=O)C1CCN(C(=S)NCCc2ccccc2)CC1,i,i,0,i,i,4.6*,0.0065,0.0052,0.033,0.009,0.021,0.012
O=C(O)CCc1cc(I)c(Oc2ccc(O)c(I)c2)c(I)c1,·,i,29*,49*,i,-4.1*,0.007,?,0.025*,0.0069,?,0.01
O=C(CSc1ccccc1C(=O)NCc1ccccc1)NC12CC3CC(CC(C3)C1)C2,i,i,-16,i,i,-3.6*,?,?,0.022*,0.0072,?,0.011
CCOC(=O)C1=C(C)OC(N)=C(C#N)C1c1ccccc1 (stereo not drawn),i,i,-18,i,i,-0.7,·,·,·,·,·,·
Cc1cc(Cl)ccc1OCc1n[nH]c(=S)n1C1CCCCC1,i,i,-9,i,i,16*,0.0072,0.041*,0.049*,0.04*,0.036*,0.031*
Cc1ccc(Nc2nnc(SCC(=O)c3ccc(Br)s3)s2)c(C)c1,i,i,-7,i,i,-3.9*,0.01,?,?,0.007,0.013*,0.01
Cc1cc(NC(=O)CS(=O)(=O)c2cn(Cc3ccccc3Cl)c3ccccc23)no1,i,i,-11,i,i,-2.9*,0.0063,0.004,?,0.006*,0.015*,?
O=C(Nc1nnc(SCc2ccc(F)cc2)s1)C1Cc2ccccc2CN1C(=O)c1ccco1 (stereo not drawn),i,i,-7,i,i,-3.3*,0.0071,0.0053,0.025*,0.0081,0.017*,0.01
COc1ccccc1C(=O)NCC(=O)OCC(=O)N(CC(C)C)c1c(N)n(Cc2ccccc2)c(=O)[nH]c1=O,i,i,-6,i,i,·,·,·,·,·,·,·
CC(=O)SCC(=O)N=c1sc2cc(F)ccc2n1C,i,i,-1,i,i,·,0.0069,0.0059*,0.03,?,0.019,0.011
COc1ccc(-c2cc(C(=O)Nc3cccc(S(=O)(=O)NCc4ccco4)c3)c3ccccc3n2)cc1OC,i,i,-12,i,i,-1.2,·,·,·,·,·,·
O=C(CSc1nc(-c2ccccc2)nc2ccc(F)cc12)Nc1cccc(C(=O)O)c1,i,i,-3,i,i,59*,0.0067,0.038*,?,0.048*,0.044*,0.029*
COc1cc(NC(=O)[C@@H]2CCCN2S(=O)(=O)c2cccc3cccnc23)cc(OC)c1OC,i,·,·,·,·,·,·,·,·,·,·,·
Fc1ccccc1Nc1n[nH]c(=S)s1,i,i,-8,i,i,-3.5,·,·,·,·,·,·
COc1ccc(S(=O)(=O)N(C)CC(=O)N2CCN(Cc3ccccc3)CC2)cc1C,i,i,-9,i,i,-4.1*,0.011,0.006,0.026*,0.0039,0.015*,0.012
SMILES,KCNK3 block,KCNK9 inh,hERG rescue,KCNQ1 act,KCNQ1 inh,Cl transport mod,KCC2 sec1,KCC2 bumet counter,KCC2 secondary2,HEK counter1,KCC2 ouabain,HEK293 Tl flux2
COc1ccc(NC(=O)C(=O)N/N=C/c2cccnc2)c(OC)c1,i,i,-6,i,i,7.7*,0.0058,?,0.03,0.0086,0.021,0.012
Cc1ccsc1/C=N/n1c(-c2ccccc2)n[nH]c1=S,i,i,-4,i,i,9.8*,0.014*,0.039*,0.036,0.015*,?,0.013*
CCCCn1c(-c2nn(C)cc2Cl)n[nH]c1=S,i,i,-5,i,i,1.4,·,·,·,·,·,·
S=c1nc(Cc2ccc(Cl)cc2)[nH]c2ccccc12,i,i,4,43*,i,67*,0.053*,0.15*,0.044*,0.099*,0.085*,0.043*
CN1C(=O)/C(=C/c2cc(C(C)(C)C)c(O)c(C(C)(C)C)c2)NC1=S,i,i,1,i,i,12*,0.01,0.018*,0.034,0.013*,0.025,0.012*
S=C(NCc1cccs1)Nc1ccccc1,i,i,-7,i,i,0.032,·,·,·,·,·,·
Cc1ccc(S(=O)(=O)Nc2ccc3c(c2)OCCO3)cc1,i,i,-2,i,i,0.56,·,·,·,·,·,·
